From article PMC2881163 (The journal of physical chemistry. B, 2010)

How the values were obtained:
[1] = Dynamic light scattering of aqueous solutions; assay type: physicochemical; conditions: 25 °C; for z-average diameter of micelles: DLS cumulant analysis, water, concentrations above the CMC, mean ± SD
Procedure, shortened: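 He-Ne laser (632.8 nm) with backscatter detection at 173°, 25 °C, using water viscosity 0.8937 cP and refractive index 1.333. Samples diluted from stock in Milli-Q water and filtered (0.02 μm). Solvent scattering was subtracted and plotted against concentration, with the inflection taken as the CMC. Triton X-100 served as positive control and a non-amphiphilic peptide as negative control. Triplicate samples were each read three times. Z-average came from a single-exponential cumulant fit and size distribution from a multi-exponential fit.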

[2] = Surface tension, Du Nouy ring tensiometer; assay type: physicochemical; conditions: aqueous solution, 25 °C; for surface tension: at 10 mM, triplicate solutions
Procedure, shortened: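 Test compound solutions were equilibrated to 25 °C. The ring was immersed 5 mm below the surface, then retracted automatically at 5 mm/min. Between measurements the ring was rinsed with water and ethanol and flamed. Solutions were prepared in triplicate.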

[3] = test system: mice; conditions: cited from earlier work
[4] = Stability of CMS in solution; assay type: physicochemical; conditions: 0.9% saline, 25 °C, over 120 hr
[5] = cited from earlier work
[6] = low, clinically relevant concentrations; cited from earlier work

With Colistin as the substance, how does the “z-average diameter of micelles” value [1] read?
Its value is 2.07 ± 0.3 nm.

And the “interfacial tension after the CMC” value [2]?
Its value is “approximately 40 dynes/cm”.

What about the surface tension [2] of the same substance?
The surface tension was 35–40 mN/m.

What about the LD50 [3] of the same substance?
Its LD50 is 217.7 mg/kg.

With Triton X-100 as the substance, how does the “z-average diameter of micelles” value [1] read?
The value was 8.17 ± 0.59 nm.

Which results are given for colistin methanesulfonate [CMS]?
z-average diameter of micelles [1]: ~1.98 ± 0.36 nm; surface tension [2]: 35–40 mN/m; conversion of CMS to colistin, initial concentration 0.052 mM ([4]; n = 3, HPLC of colistin formed): Rapid conversion; conversion of CMS to colistin, initial concentration 0.52 mM ([4]; n = 3, HPLC of colistin formed): Less rapid conversion; degradation of CMS, initial concentration 5.2 mM ([4]; n = 3, well above the CMC): negligible; degradation of CMS, initial concentration 52 mM ([4]; n = 3, well above the CMC): negligible; LD50 [3]: 5.43 mg/kg; conversion of CMS to colistin in buffer solutions in vitro ([5]; <100 μg/mL at 37 °C): rapid; stability of concentrated CMS solutions with respect to formation of colistin ([5]; >70 mg/mL, relevant to commercial pharmaceutical formulations): stable for extended periods; conversion of CMS to colistin in plasma and urine in vivo [6]: rapid

With “polymyxin B nonapeptide hydrochloride [PMBN]” as the substance, how does the “light scattering above that of water” value ([1]; DLS, up to 20 mM, no reliable size data could be obtained) read?
Its value is “negligible”.
